The source made the active and inactive calls. No cut-off for these calls is given here.
Experiments:
[1] = target: T1, Fatty-acid amide hydrolase 1 (Homo sapiens) (UniProt O00519); assay: Inhibition of human FAAH expressed in COS7 cell membranes at 20 uM pre-incubated for 10 mins before [3H]-AEA substrate addition by liquid scintillation counting; settings: COS-7
T1 sequence (whole entry): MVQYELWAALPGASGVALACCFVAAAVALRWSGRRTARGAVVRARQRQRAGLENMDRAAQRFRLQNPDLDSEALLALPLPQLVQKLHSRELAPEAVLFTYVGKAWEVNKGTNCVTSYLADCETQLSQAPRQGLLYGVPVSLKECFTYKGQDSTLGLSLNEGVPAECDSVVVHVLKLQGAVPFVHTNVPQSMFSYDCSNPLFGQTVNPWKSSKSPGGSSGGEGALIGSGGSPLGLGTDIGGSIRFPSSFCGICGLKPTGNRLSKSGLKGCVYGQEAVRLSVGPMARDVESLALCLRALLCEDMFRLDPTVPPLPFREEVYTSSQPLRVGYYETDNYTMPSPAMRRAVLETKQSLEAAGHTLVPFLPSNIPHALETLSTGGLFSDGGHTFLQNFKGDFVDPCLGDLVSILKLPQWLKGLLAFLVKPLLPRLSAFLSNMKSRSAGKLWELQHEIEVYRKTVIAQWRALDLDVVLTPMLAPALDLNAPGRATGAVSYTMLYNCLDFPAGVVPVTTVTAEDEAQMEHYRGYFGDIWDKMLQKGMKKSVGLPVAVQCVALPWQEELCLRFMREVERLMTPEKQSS

[2] = target: T2, Monoglyceride lipase (Homo sapiens) (UniProt Q99685); assay: Inhibition of human MAGL expressed in HEK293 cells at 10 uM pre-incubated for 10 mins before 2-AG substrate addition by HPLC method; type: cell-based
T2 sequence (whole entry): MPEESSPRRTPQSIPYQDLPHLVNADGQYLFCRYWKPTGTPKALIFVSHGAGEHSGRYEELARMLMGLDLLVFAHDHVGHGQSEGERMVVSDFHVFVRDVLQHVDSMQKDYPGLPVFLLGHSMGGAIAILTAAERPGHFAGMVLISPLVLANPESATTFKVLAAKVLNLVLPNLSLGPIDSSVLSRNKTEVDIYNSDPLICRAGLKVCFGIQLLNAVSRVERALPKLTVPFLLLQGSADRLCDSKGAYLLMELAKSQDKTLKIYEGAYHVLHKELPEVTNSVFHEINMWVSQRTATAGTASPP
How it was run: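 Lysates of hMAGL-overexpressing HEK293 cells in 50 mM Tris–HCl pH 7.4 with 1 mM EDTA. After a 10 min preincubation with inhibitor or DMSO, 2-AG was added (final 50 µM) and incubated 10 min at 37 °C. The reaction was stopped and samples centrifuged. Arachidonic acid formation and 2-AG depletion were measured by HPLC. Replicates as for the FAAH assay.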

[3] = target: T3, Monoacylglycerol lipase ABHD6 (Mus musculus) (UniProt Q8R2Y0); assay: Inhibition of ABHD6 in mouse whole brain membranes at 10 uM incubated for 1 hr by TAMRA-FP probe based competitive activity-based protein profiling assay; type: cell membranes; settings: Membrane
T3 sequence (whole entry): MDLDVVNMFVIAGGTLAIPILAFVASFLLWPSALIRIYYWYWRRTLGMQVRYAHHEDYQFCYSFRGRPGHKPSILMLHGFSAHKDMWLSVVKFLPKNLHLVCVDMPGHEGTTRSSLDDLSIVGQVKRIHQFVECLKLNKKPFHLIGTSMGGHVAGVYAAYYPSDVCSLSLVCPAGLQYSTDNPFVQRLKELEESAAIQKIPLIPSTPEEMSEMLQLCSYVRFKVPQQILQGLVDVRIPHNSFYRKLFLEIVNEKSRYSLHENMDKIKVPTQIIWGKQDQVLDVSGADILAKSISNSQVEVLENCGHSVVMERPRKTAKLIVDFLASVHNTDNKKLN
How it was run: (§1)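 Competitive ABPP on mouse brain membranes (100 µg) treated 1 h with DMSO or inhibitor. TAMRA-FP labelling then ran 1 h at RT (final probe 2 µM). Reaction was quenched with gel loading buffer and proteins resolved by 10% SDS–PAGE for fluorescent band read-out. WWL70 located the ABHD6 band. Gels are representative of two experiments.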

[4] = target: T4, Fatty-acid amide hydrolase 1 (Mus musculus) (UniProt O08914); assay: Inhibition of FAAH in mouse whole brain membranes at 10 uM incubated for 1 hr by TAMRA-FP probe based competitive activity-based protein profiling assay; type: cell membranes; settings: Membrane; how it was run: as §1
T4 sequence (whole entry): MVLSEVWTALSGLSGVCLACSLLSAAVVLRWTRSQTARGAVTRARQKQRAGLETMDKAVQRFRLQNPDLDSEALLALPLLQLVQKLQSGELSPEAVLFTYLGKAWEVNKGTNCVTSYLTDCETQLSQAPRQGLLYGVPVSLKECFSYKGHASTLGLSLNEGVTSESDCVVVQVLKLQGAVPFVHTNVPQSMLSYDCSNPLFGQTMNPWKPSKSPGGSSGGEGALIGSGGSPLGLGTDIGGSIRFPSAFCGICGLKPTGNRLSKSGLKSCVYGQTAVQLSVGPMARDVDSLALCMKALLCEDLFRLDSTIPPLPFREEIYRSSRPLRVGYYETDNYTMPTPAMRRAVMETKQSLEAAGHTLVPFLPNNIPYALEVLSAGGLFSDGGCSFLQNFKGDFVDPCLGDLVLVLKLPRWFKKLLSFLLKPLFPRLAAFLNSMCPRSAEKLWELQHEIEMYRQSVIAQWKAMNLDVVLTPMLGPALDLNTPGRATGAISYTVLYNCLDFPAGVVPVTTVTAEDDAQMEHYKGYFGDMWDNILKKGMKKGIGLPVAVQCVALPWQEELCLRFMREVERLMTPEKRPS

[5] = target: T5, Monoacylglycerol lipase ABHD6 (Homo sapiens, UniProt Q9BV23); assay: Inhibition of human ABHD6 expressed in HEK293 cells at 1 uM pre-incubated for 10 mins before 2-AG substrate addition followed by rapid 40 fold compound dilution measured after 60 mins by HPLC method; type: cell-based
T5 sequence (Q9BV23 whole entry): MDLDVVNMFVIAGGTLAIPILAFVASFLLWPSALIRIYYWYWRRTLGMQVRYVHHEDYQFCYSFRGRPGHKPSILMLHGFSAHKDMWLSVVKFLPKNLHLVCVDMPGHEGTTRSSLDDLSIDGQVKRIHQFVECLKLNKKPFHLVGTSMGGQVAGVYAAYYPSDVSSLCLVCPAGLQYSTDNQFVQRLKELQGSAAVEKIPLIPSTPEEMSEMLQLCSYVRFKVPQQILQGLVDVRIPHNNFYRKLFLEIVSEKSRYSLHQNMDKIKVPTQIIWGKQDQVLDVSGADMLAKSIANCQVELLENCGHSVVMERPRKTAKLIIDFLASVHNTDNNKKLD

[6] = target: T6, Monoacylglycerol lipase ABHD6 (Homo sapiens) (UniProt Q9BV23); settings: HEK293, 1 uM
T6 sequence (whole entry): T5 sequence (Q9BV23 whole entry)

[7] = target: T3, Monoacylglycerol lipase ABHD6 (Mus musculus); assay: Inhibition of ABHD6 in mouse whole brain membranes at 1 uM incubated for 1 hr by TAMRA-FP probe based competitive activity-based protein profiling assay; type: cell membranes; settings: Membrane; how it was run: as §1

inhibition [1]	inhibition [2]	inhibition [3]	inhibition [4]	IC50 [5]	inhibition [6]	inhibition [7]	Compound
41%	21%	Active	inactive	3.63 µM	Active	–	COc1nn(Cc2cccc(N)c2)c(=O)o1
–	–	–	Active	–	–	Active	Nc1cccc(Cn2nc(Oc3ccccc3)oc2=O)c1

From ChEMBL document CHEMBL3612019, “Revisiting 1,3,4-Oxadiazol-2-ones: Utilization in the Development of ABHD6 Inhibitors” (Bioorg Med Chem, 2015)
